Calls of active or inactive are those of the source. The rule behind the calls is not given here.
Legend:
[1] = Selectivity index, ratio of IC50 for mouse astrocytes to IC50 for human U373 cells
[2] = target: Histone deacetylase 1 (Homo sapiens) (UniProt Q13547); test: Inhibition of His-tagged recombinant human HDAC1 expressed in baculovirus expression system at 0.1 to 100 uM using Fluor-de-Lys-SIRT1 as substrate after 15 mins by fluorescence assay
[3] = target: Histone deacetylase 2 (Homo sapiens) (UniProt Q92769); test: Inhibition of His-tagged recombinant full length human HDAC2 expressed in baculovirus infected insect cells at 0.1 to 100 uM using Fluor-de-Lys-SIRT1 as substrate after 15 mins by fluorescence assay
Sequence of Histone deacetylase 2 (Homo sapiens) (Q92769 whole entry): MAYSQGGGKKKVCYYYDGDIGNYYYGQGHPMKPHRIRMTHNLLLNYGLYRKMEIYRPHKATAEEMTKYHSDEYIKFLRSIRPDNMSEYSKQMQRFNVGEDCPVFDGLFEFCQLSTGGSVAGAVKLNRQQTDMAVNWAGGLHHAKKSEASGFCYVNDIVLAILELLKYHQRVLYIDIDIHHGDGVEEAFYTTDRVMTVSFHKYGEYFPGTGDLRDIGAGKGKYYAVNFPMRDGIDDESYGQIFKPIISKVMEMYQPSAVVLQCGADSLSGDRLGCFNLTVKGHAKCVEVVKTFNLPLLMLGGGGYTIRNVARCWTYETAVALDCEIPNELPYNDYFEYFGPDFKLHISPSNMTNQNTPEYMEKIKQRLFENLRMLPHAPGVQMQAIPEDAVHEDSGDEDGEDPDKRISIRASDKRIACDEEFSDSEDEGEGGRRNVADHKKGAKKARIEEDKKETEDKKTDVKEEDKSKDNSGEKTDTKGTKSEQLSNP

[4] = target: Histone deacetylase 11 (Homo sapiens) (UniProt Q96DB2); test: Inhibition of N-terminal His-tagged recombinant human HDAC11 expressed in baculovirus infected insect Sf9 cells at 0.1 to 100 uM using Fluor-de-Lys-SIRT1 as substrate after 15 mins by fluorescence assay
Sequence of Histone deacetylase 11 (Homo sapiens) (Q96DB2 whole entry): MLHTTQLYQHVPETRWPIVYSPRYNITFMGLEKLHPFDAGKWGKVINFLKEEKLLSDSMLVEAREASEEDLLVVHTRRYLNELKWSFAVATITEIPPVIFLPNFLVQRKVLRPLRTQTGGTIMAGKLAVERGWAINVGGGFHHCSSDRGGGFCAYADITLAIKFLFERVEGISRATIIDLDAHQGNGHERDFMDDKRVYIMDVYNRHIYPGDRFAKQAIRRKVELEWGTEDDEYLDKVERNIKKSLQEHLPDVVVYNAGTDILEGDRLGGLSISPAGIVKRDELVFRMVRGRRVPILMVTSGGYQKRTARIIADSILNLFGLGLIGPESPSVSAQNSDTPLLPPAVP

[5] = target: T1, NAD-dependent protein deacetylase sirtuin-2 (Homo sapiens) (UniProt Q8IXJ6); test: Inhibition of SIRT2 in human U373 cells assessed as increase of alpha-tubulin acetylation after 8 hrs by Western blotting method; type: cell-based
T1 sequence (whole entry): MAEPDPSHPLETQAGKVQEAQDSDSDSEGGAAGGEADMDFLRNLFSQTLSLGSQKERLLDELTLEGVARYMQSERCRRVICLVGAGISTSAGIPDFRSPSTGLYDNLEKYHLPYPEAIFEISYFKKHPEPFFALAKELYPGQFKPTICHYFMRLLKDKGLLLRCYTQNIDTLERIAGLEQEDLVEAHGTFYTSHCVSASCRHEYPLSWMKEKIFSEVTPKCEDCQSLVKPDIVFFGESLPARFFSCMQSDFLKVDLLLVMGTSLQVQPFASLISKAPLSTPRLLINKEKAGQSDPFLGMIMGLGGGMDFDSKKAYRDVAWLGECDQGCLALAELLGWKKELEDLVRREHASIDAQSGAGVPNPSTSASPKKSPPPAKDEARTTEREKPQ

Hs 683 = test: Induction of senescence in human Hs683 cells at 5 uM after 6 days by beta-galactosidase assay (reference value: 0.2%); type: functional
How it was run: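 Cells were kept 6 days in medium containing 5 μM compound or DMSO vehicle, then stained for senescence-associated β-galactosidase activity. Blue-stained cells were counted and expressed as a percentage of total cells counted. Two independent experiments.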

U-373MG ATCC [6] = test: Inhibition of 3D tumor-like growth of human U373 cells assessed as decrease in ATP level at 5 to 10 uM treated for 24 hrs measured after 96 hrs by CellTiter-Glo assay; type: functional, cell-based
U-373MG ATCC [7] = test: Antitumor activity against CM-Dil fluorescent dye labeled human U373 cells xenografted in zebrafish embryo at 5 to 10 uM preincubated with tumor for 30 to 36 hrs followed by tumor implantation in zebra fish yolk sac measured after 72 hrs by fluorescence microscopy; type: functional, cell-based
How it was run: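 Cells were pretreated in vitro at 5 or 10 μM for 30 or 36 h and labeled with CM-DiI 2 h before injection. Then 100–200 cells were injected into the yolk sac of wild-type zebrafish 48 h post-fertilization, anesthetized in 0.02% tricaine. Embryos were kept 72 h at 28.5 °C in Danieau solution with 0.003% phenylthiourea, and fluorescence was quantified in eight fish per condition.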

[8] = target: T1, NAD-dependent protein deacetylase sirtuin-2 (Homo sapiens); test: Inhibition of SIRT2 in human Hs683 cells assessed as increase of alpha-tubulin acetylation at 1 uM after 8 hrs by Western blotting method relative to control; type: cell-based
[9] = target: T1, NAD-dependent protein deacetylase sirtuin-2 (Homo sapiens); test: Inhibition of SIRT2 in human Hs683 cells assessed as increase of alpha-tubulin acetylation at 5 uM after 8 hrs by Western blotting method relative to control; type: cell-based
U-373MG ATCC [10] = test: Cell cycle arrest in human U373 cells assessed as accumulation at G2/M phase at 2 uM after 24 to 48 hrs by propidium iodide staining-based flow cytometry; type: functional; conditions: 7.5 uM, in the assay text read “at 7.5 uM” for “at 2 uM”
How it was run: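 Cells were exposed to compound at the IC50 for each line from the 72 h MTT assay, or to a reference HDAC inhibitor at 2 μM. Cell cycle distribution was analyzed after 24 and 48 h. Results are mean ± SD of three independent experiments, with p values against control cells.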

CCRF-CEM = test: Growth inhibition of human CCRF-CEM cells after 48 hrs by SRB assay; type: functional
EKVX = test: Growth inhibition of human EKVX cells after 48 hrs by SRB assay; type: functional
NCI-H322M = test: Growth inhibition of human NCI-H322M cells after 48 hrs by SRB assay; type: functional
COLO 205 = test: Growth inhibition of human COLO205 cells after 48 hrs by SRB assay; type: functional; conditions: COLO 205, 48 h
SW-620 = test: Growth inhibition of human SW620 cells after 48 hrs by SRB assay; type: functional; conditions: SW-620, 48 h
MDA-MB-435 = test: Growth inhibition of human MDA-MB-435 cells after 48 hrs by SRB assay; type: functional; conditions: MDA-MB-435, 48 h
SK-MEL-2 = test: Growth inhibition of human SK-MEL-2 cells after 48 hrs by SRB assay; type: functional; conditions: SK-MEL-2, 48 h
SK-MEL-28 = test: Growth inhibition of human SK-MEL-28 cells after 48 hrs by SRB assay; type: functional; conditions: SK-MEL-28, 48 h
OVCAR-8 = test: Growth inhibition of human OVCAR8 cells after 48 hrs by SRB assay; type: functional; conditions: OVCAR-8, 48 h
ACHN = test: Growth inhibition of human ACHN cells after 48 hrs by SRB assay; type: functional
RXF 393 = test: Growth inhibition of human RXF393 cells after 48 hrs by SRB assay; type: functional; conditions: RXF 393, 48 h
TK-10 = test: Growth inhibition of human TK10 cells after 48 hrs by SRB assay; type: functional; conditions: TK-10, 48 h
UO-31 = test: Growth inhibition of human UO31 cells after 48 hrs by SRB assay; type: functional; conditions: UO-31, 48 h
T47D = test: Growth inhibition of human T47D cells after 48 hrs by SRB assay; type: functional
MDA-MB-468 = test: Growth inhibition of human MDA-MB-468 cells after 48 hrs by SRB assay; type: functional; conditions: MDA-MB-468, 48 h

Sequence of Histone deacetylase 1 (Homo sapiens) (Q13547 whole entry): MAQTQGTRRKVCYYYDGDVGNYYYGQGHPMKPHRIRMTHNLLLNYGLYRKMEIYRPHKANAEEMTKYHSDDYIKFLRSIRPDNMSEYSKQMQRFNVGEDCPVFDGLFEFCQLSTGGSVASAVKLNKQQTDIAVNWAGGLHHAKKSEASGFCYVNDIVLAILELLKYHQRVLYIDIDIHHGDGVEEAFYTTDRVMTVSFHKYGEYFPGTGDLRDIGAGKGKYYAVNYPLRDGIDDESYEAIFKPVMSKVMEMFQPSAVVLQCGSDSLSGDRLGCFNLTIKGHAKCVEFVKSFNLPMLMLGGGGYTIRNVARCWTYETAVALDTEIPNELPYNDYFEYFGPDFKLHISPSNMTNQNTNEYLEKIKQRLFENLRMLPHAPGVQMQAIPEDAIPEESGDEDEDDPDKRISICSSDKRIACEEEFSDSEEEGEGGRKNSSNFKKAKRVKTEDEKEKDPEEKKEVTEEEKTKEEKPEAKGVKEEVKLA

CC(C)(C)OC(=O)Nc1ccc2c(c1)C(NC(=O)Nc1cccc(C#N)c1)CC(C)(C)O2 (stereo unspecified)
Ratio IC50 [1]: >10
inhibition [2]: inactive
inhibition [3]: inactive
inhibition [4]: inactive
inhibition [5]: Dose-dependent effect
Activity (Hs 683): 0.5%
inhibition (U-373MG ATCC [6]): Active
Activity (U-373MG ATCC [7]): Active
fold change (FC) [8]: 1.3
fold change (FC) [9]: 1.5
Activity (U-373MG ATCC [10]): Active
GI50 (CCRF-CEM): 3.31 µM
GI50 (EKVX): 0.562 µM
GI50 (NCI-H322M): 21.9 µM
GI50 (COLO 205): 3.55 µM
GI50 (SW-620): 3.8 µM
GI50 (MDA-MB-435): 1.48 µM
GI50 (SK-MEL-2): 5.37 µM
GI50 (SK-MEL-28): 6.46 µM
GI50 (OVCAR-8): 3.16 µM
GI50 (ACHN): 3.8 µM
GI50 (RXF 393): 6.17 µM
GI50 (TK-10): 5.5 µM
GI50 (UO-31): 4.27 µM
GI50 (T47D): 2.69 µM
GI50 (MDA-MB-468): 0.269 µM
